From PubChem BioAssay AID652163 (Broad Institute, 2013)
In all, about 360,000 compounds went through this assay and about 500 (0.14%) were called active. Only a selection was taken, and actives are over-represented in it overall. Unmarked numbers belong to inactive results.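 Rule for the calls: active = mean inhibition of at least 70% across replicates, with every replicate also reaching that level; inconclusive = mean inhibition reaches 70% but some replicates fall short; inactive = mean inhibition below 70%.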

Target: Protein S100-A4 (Homo sapiens) (UniProt P26447)
Sequence (P26447 whole entry, looked up): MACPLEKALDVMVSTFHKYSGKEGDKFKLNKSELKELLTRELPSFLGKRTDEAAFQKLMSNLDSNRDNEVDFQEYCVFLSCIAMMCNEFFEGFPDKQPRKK
Experiment: human S100A4 protein-peptide interaction blockers – biochemical, fluorescence polarization, TAMRA-MyoIIA peptide, primary screen (AID 652163)
Settings: at 10.7 µM, stronger effect = higher value
Summary of the method: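 Material: human S100A4 monomer with TAMRA-labelled myosin IIA peptide; buffer or medium: HEPES pH 7.2 with CaCl2, KCl, NaCl, DTT, Triton; compound dosing: one concentration per compound; schedule: 5 min incubation before reading; benchmarks: neutral control DMSO, positive control TFP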

Question: Which inhibition does the source give for C[C@H]1CCCCO[C@@H](CN(C)C(=O)C2CCCCC2)[C@@H](C)CN([C@@H](C)CO)C(=O)c2cc(NS(=O)(=O)c3cccs3)ccc2O1 here?
Answer: -3.65%

Question: With CC(C)(O)C#Cc1ccc([C@H]2[C@H]3CN(C(=O)c4ccncc4)CCCCN3[C@H]2CO)cc1 as the molecule, how does the inhibition read?
Answer: -11.2%

Question: With O=C(O)CSc1c2c(nc3cc(C(=O)Nc4cccc(C(F)(F)F)c4)ccc13)CCCC2 as the molecule, how does the inhibition read?
Answer: 71.4% (active)

Question: O=C(N[C@@H]1CC[C@@H](CCNS(=O)(=O)Cc2ccccc2)O[C@@H]1CO)c1ccccc1F was tested. Which inhibition did it give?
Answer: 3.62%

Question: With CN1c2ccc(-c3ccccc3)cc2[C@@H]2[C@@H](CCN2C(=O)c2ccccc2)[C@H]1CO as the molecule, how does the inhibition read?
Answer: 80% (active)

Question: With CCn1c(=S)[nH]c2cc(S(=O)(=O)N3CCOCC3)ccc21 as the molecule, how does the inhibition read?
Answer: -2.43%

Question: Which inhibition does the source give for COc1ccc(CN(C)C[C@H]2Oc3c(NC(=O)Nc4ccccc4)cccc3C(=O)N([C@@H](C)CO)C[C@@H]2C)cc1 here?
Answer: 91.2% (active)

Question: How did the inhibition turn out when CO[C@H]1CN(C)C(=O)c2cc(NS(=O)(=O)c3ccc(C)cc3)ccc2OC[C@H](C)NC[C@H]1C was run?
Answer: 7.5%

Question: C[C@@H]1CN([C@@H](C)CO)C(=O)c2cc(NC(=O)c3ccncc3)ccc2O[C@@H]1CN(C)Cc1ccncc1 was tested. Which inhibition did it give?
Answer: 106% (active)

Question: With C[C@@H]1CN([C@H](C)CO)C(=O)c2cccc(NS(=O)(=O)c3ccc(Cl)cc3)c2O[C@H]1CN(C)C(=O)NC1CCCCC1 as the molecule, how does the inhibition read?
Answer: 3.25%

Question: Which inhibition does the source give for O=C(c1cnccn1)N1CC(=O)N2[C@H](C1)[C@@H](c1ccc(C#CC3CCCC3)cc1)[C@@H]2CO here?
Answer: -1.65%

Question: How did the inhibition turn out when CC(C)CC#Cc1ccc([C@H]2[C@H]3CN(C(=O)c4cnccn4)CC(=O)N3[C@H]2CO)cc1 was run?
Answer: 1.39%

Question: For N#C[C@@H]1[C@@H](c2ccccc2)[C@@H](CO)N1C(=O)c1cc(Cl)cc(Cl)c1, which inhibition is on record?
Answer: 3%

Question: With Cc1ccccc1-c1ccc2c(c1)O[C@@H](CN(C)C(=O)Nc1ccc(F)cc1)[C@H](C)CN([C@@H](C)CO)S2(=O)=O as the molecule, how does the inhibition read?
Answer: -6.84%

Question: C[C@@H]1CN([C@@H](C)CO)C(=O)Cc2cc(NC(=O)Nc3cccc4ccccc34)ccc2O[C@H]1CN(C)CC1CCCCC1 was tested. Which inhibition did it give?
Answer: 8.63%

Question: How did the inhibition turn out when N#C[C@@H]1[C@@H](c2ccc(-c3ccccc3)cc2)[C@@H](CO)N1C(=O)Cc1ccccc1 was run?
Answer: 9.02%

Question: For COc1ccc(CN(C)C[C@H]2Oc3ccc(NS(=O)(=O)c4ccc(C)cc4)cc3C(=O)N([C@@H](C)CO)C[C@H]2C)cc1, which inhibition is on record?
Answer: -4.3%

Question: O=C(C[C@@H]1C=C[C@H](NC(=O)CN2CCOCC2)[C@@H](CO)O1)NCc1cccc(F)c1 was tested. Which inhibition did it give?
Answer: 12.6%

Question: COc1cccc(NC(=O)c2ccc3c(SCC(=O)O)c4c(nc3c2)CCCC4)c1 was tested. Which inhibition did it give?
Answer: 6.49%

Question: For COc1cccc(S(=O)(=O)N[C@@H]2C=C[C@H](CC(=O)NC3CCC3)O[C@@H]2CO)c1, which inhibition is on record?
Answer: 11.1%

Question: How did the inhibition turn out when Cc1noc(C)c1S(=O)(=O)Nc1ccc2c(c1)C(=O)N([C@H](C)CO)C[C@H](C)[C@@H](CN(C)C(=O)CCC(F)(F)F)OCCCC[C@H](C)O2 was run?
Answer: -11.4%

Question: Which inhibition does the source give for O=C(NCC1CC1)[C@H]1[C@H](CO)[C@H]2Cn3c(ccc(/C=C/c4ccccc4)c3=O)[C@@H]1N2C(=O)C1CCC1 here?
Answer: 5.09%

Question: With Cc1cccc(S(=O)(=O)N2C[C@@H]3[C@H](c4ccccc42)[C@@H](CO)N3C(=O)c2ccccc2)c1 as the molecule, how does the inhibition read?
Answer: 3.03%

Question: Which inhibition does the source give for COCCNC(=O)[C@H]1[C@H](CO)[C@H]2Cn3c(ccc(-c4ccccc4F)c3=O)[C@H]2N1C(=O)C1CCC1 here?
Answer: -0.238%

Question: C[C@H]1CN([C@@H](C)CO)C(=O)c2cccc(NC(=O)c3ccncc3)c2O[C@H]1CN(C)C was tested. Which inhibition did it give?
Answer: 13.8%

Question: How did the inhibition turn out when Cc1noc(C)c1NC(=O)Nc1ccc2c(c1)C(=O)N([C@H](C)CO)C[C@@H](C)[C@@H](CN(C)S(=O)(=O)c1ccc(Cl)cc1)OCCCC[C@H](C)O2 was run?
Answer: 108% (active)

Question: With CC(C)[C@@H]1COCn2nncc2CCCC(=O)N1 as the molecule, how does the inhibition read?
Answer: -3.23%

Question: How did the inhibition turn out when C[C@@H]1CN([C@@H](C)CO)C(=O)c2cccc(NC(=O)Nc3ccccc3)c2O[C@H]1CN(C)Cc1ccccc1 was run?
Answer: -2.48%

Question: How did the inhibition turn out when CO[C@@H]1CN(C)C(=O)c2cc(NC(=O)C3CC3)ccc2OC[C@H](C)N(C(=O)CN(C)C)C[C@H]1C was run?
Answer: -3.57%

Question: CO[C@@H]1CN(C)C(=O)c2cc(NC(=O)C3CCC3)ccc2OC[C@H](C)N(C(=O)CN(C)C)C[C@@H]1C was tested. Which inhibition did it give?
Answer: 1.09%

Question: Which inhibition does the source give for CCC(=O)N1C[C@H](C)[C@H](OC)CN(C)C(=O)c2ccc(NC(=O)Nc3cccc(F)c3)cc2OC[C@@H]1C here?
Answer: -17.6%

Question: For O=C(C[C@@H]1CC[C@@H](NC(=O)Nc2ccc(F)cc2)[C@@H](CO)O1)NCCN1CCCC1, which inhibition is on record?
Answer: -3.14%

Question: Which inhibition does the source give for C[C@H]1CN([C@@H](C)CO)C(=O)c2cccc(NC(=O)Nc3ccccc3)c2O[C@H]1CN(C)Cc1ccc(Oc2ccccc2)cc1 here?
Answer: -8.88%

Question: Which inhibition does the source give for CCCNC(=O)N1CC(=O)N2[C@H](CO)[C@@H](c3ccc(-c4ccc(F)cc4)cc3)[C@H]2C1 here?
Answer: 120% (active)

Question: With CN1C(=O)c2cc(NC(=O)C3CCCC3)ccc2OC[C@H]2O[C@H](CC(=O)NCc3ccccc3F)CC[C@H]21 as the molecule, how does the inhibition read?
Answer: -2.52%

Question: Which inhibition does the source give for CC(=O)N(C)C[C@@H]1Oc2cc(-c3cccc(F)c3)ccc2S(=O)(=O)N([C@H](C)CO)C[C@H]1C here?
Answer: -20.8%

Question: COc1ccc(C(=O)Nc2ccc3c(c2)OC[C@H](C)N(C(C)=O)C[C@@H](C)[C@@H](OC)CN(C)C3=O)cc1 was tested. Which inhibition did it give?
Answer: -16%

Question: Which inhibition does the source give for CNC[C@@H]1Oc2ncc(-c3ccc(F)cc3)cc2C(=O)N([C@H](C)CO)C[C@@H]1C here?
Answer: 6.49%
